# Data: ChEMBL document CHEMBL1132996, “Derivatives of (R)-1,11-methyleneaporphine: synthesis, structure, and interactions with G-protein coupled receptors” (J Med Chem, 2000)
# How the values were obtained:
# [1] = biological target: T1, 5-hydroxytryptamine receptor 7 (Rattus norvegicus, UniProt P32305); test: Displacement of [3H]5-HT from over-expressed rat 5-hydroxytryptamine 7 receptor
# Summary of the method: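 Cloned rat 5-HT7 receptor in CHO or Sf9 cell membranes, in 50 mM Tris-HCl, 4 mM MgCl2, 1 mM EDTA, pH 7.4; 30-40 pM receptor. Competition against 0.8 nM [3H]5-HT, 60 min at 30 °C. Nonspecific binding defined with 10 μM methiothepin. Filtration, scintillation counting. Ki by nonlinear regression, mean ± SE of 2–3 experiments.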
# [2] = biological target: T2, 5-hydroxytryptamine receptor 1A (Homo sapiens, UniProt P08908); test: Binding affinity was measured on cloned human 5-hydroxytryptamine 1A receptor which is labeled by [3H]8-OH-DPAT
# T2 sequence (P08908 whole entry): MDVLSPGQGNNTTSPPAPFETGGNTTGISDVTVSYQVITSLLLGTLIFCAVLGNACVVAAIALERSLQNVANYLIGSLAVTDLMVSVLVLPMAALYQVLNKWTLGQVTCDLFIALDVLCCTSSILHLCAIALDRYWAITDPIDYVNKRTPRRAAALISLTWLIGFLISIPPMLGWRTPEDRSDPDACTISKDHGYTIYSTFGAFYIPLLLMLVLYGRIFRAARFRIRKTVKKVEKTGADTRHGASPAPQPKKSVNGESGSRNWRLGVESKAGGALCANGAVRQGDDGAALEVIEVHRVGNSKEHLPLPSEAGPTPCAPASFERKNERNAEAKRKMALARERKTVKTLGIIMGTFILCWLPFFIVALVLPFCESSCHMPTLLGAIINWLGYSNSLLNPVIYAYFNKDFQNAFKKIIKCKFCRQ
# Summary of the method: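 Membranes from CHO cells expressing cloned human 5-HT1A receptor, in 50 mM Tris-HCl, 4 mM MgCl2, pH 7.4; about 40 pM receptor. Competition against 1 nM [3H]8-OH-DPAT, 60 min at 30 °C. Nonspecific binding defined with 10 μM WAY-100635. Filtration, liquid scintillation counting. Ki by nonlinear regression, mean ± SE of 2–3 experiments.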
# [3] = biological target: T3, D(2) dopamine receptor (Homo sapiens, UniProt P14416); test: Displacement of [3H]raclopride from human Dopamine receptor D2A
# Summary of the method: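 Cloned human D2A receptor expressed in mouse fibroblast Ltk- cell membranes. Competition against [3H]raclopride binding, following an earlier method. Ki by nonlinear regression, mean ± SE of 2–3 experiments.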
# [4] = biological target: T1, 5-hydroxytryptamine receptor 7; test: Binding affinity against Rat 5-hydroxytryptamine 7 receptor using [3H]5-HT
# [5] = biological target: T4, 5-hydroxytryptamine receptor 1A (Rattus norvegicus, UniProt P19327); test: Binding affinity was measured on cloned rat 5-hydroxytryptamine 1A receptor which is labeled by [3H]8-OH-DPAT
# T4 sequence (P19327 whole entry): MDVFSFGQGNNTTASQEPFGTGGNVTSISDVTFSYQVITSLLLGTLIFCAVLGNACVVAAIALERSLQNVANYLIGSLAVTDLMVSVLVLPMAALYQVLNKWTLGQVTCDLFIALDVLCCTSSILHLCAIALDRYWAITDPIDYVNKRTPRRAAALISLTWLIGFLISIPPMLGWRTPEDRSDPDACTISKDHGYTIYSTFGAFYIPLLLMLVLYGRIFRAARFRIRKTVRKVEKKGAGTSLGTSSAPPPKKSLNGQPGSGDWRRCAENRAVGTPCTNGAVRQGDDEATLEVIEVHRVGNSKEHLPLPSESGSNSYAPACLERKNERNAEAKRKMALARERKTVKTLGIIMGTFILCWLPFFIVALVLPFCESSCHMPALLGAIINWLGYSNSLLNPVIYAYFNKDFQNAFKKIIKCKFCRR
# [6] = biological target: T2, 5-hydroxytryptamine receptor 1A
# [7] = biological target: T3, D(2) dopamine receptor; test: Binding affinity was measured on cloned Human D2A Receptor which is labeled by [3H]raclopride
# T3 sequence (P14416 whole entry): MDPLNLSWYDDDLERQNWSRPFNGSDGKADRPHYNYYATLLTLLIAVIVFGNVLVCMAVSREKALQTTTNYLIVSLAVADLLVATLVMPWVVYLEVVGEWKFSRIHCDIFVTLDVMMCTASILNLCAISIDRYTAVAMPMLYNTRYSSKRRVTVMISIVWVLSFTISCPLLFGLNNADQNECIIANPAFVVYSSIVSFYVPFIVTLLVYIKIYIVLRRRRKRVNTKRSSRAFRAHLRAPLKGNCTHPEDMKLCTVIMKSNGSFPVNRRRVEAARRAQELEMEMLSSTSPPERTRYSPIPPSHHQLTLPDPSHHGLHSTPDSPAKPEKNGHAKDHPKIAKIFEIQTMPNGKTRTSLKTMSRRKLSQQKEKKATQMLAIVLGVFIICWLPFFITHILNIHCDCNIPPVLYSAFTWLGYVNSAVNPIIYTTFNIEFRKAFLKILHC
# T1 sequence (P32305 whole entry): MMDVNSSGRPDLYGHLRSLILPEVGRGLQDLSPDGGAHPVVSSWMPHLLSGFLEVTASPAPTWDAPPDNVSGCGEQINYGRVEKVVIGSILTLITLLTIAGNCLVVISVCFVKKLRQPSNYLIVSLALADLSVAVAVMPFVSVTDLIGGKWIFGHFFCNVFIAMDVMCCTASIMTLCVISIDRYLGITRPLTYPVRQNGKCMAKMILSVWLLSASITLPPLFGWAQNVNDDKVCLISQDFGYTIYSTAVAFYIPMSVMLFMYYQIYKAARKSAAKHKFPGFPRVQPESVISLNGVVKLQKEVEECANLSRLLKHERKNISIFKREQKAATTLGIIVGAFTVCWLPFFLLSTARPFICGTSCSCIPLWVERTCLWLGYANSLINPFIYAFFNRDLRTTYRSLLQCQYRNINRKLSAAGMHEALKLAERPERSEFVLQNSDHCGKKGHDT
SMILES,Ki [1],Ki [2],Ki [3],Ki [5],Ki [6],Ki [7],Ki [4]
CCCN(CCC)[C@@H]1CCc2cccc(O)c2C1,,,,,,,8.81 nM
CN1CCc2ccc3c4c2[C@H]1Cc1cccc(c1-4)[C@@H]3O,103 nM,,215 nM,1210 nM,,,
CN1CCc2ccc3c4c2[C@H]1Cc1cccc(c1-4)[C@@]3(C)O,27.7 nM,,182 nM,315 nM,,,
CN1CCc2ccc3c4c2[C@H]1Cc1cccc(c1-4)[C@]3(C)O,4.3 nM,,26 nM,61.5 nM,,,
CCCN(CCC)[C@H]1CCc2c(F)ccc(O)c2C1,,,,,87 nM,3760 nM,3180 nM
CO[C@@]1(C)c2cccc3c2-c2c1ccc1c2[C@@H](C3)N(C)CC1,1.1 nM,16.9 nM,71 nM,,,,
NCCc1c[nH]c2ccc(C(N)=O)cc12,,,,,,,0.029 nM
Cc1cccc2c1-c1cccc3c1[C@@H](C2)N(C)CC3,,,,,14.4 nM,,38.3 nM
CN1CCc2cccc3c2[C@H]1Cc1ccc(O)c(O)c1-3 [APOMORPHINE],,,,,,,188 nM
C[C@@H]1c2cccc3c2-c2c1ccc1c2[C@@H](C3)N(C)CC1,,,,,5.05 nM,19.4 nM,3.36 nM

# More lines, main results first:
Ki [1],Ki [2],Ki [3],Ki [5],Ki [6],Ki [7],SMILES,Ki [4]
1.1 nM,17.3 nM,7.1 nM,,,,CO[C@]1(C)c2cccc3c2-c2c1ccc1c2[C@@H](C3)N(C)CC1,
,,,,40.7 nM,83.2 nM,CN1CCc2ccc3c4c2[C@H]1Cc1cccc(c1-4)C3,6.9 nM
18 nM,355 nM,,,,,CN1CCc2ccc3c4c2[C@H]1Cc1cccc(c1-4)[C@@H]3N,
,,,,31.1 nM,39.2 nM,C[C@H]1c2cccc3c2-c2c1ccc1c2[C@@H](C3)N(C)CC1,5.6 nM
1320 nM,716 nM,7980 nM,,,,CC(=O)N[C@H]1c2cccc3c2-c2c1ccc1c2[C@@H](C3)N(C)CC1,
13.5 nM,,23.8 nM,31 nM,,,CN1CCc2ccc3c4c2[C@H]1Cc1cccc(c1-4)[C@H]3O,
25.7 nM,1.84 nM,70.8 nM,,,,CCO[C@]1(CC)c2cccc3c2-c2c1ccc1c2[C@@H](C3)N(C)CC1,
291 nM,,317 nM,140 nM,,,CN1CCc2ccc3c4c2[C@H]1Cc1cccc(c1-4)C3=O,
13.4 nM,142 nM,261 nM,,,,CN1CCc2ccc3c4c2[C@H]1Cc1cccc(c1-4)[C@H]3N,
3.05 nM,19.1 nM,24.5 nM,,,,CCO[C@@]1(CC)c2cccc3c2-c2c1ccc1c2[C@@H](C3)N(C)CC1,
538 nM,204 nM,3650 nM,,,,CC(=O)N[C@@H]1c2cccc3c2-c2c1ccc1c2[C@@H](C3)N(C)CC1,
